From paper PMC5900965 (Clinical Pharmacology in Drug Development, 2017)
“And” between values parts separate entries of the source, which are not always exact repeats. Equal values may be shown once.

Assays:
CYP3A [1] = molecular target: T1, CYP3A (Homo sapiens, UniProt P08684); assay: clinical; conditions: in vivo; for Tmax: Tmax of midazolam, median (range)
[2] = Phase 1 study safety and tolerability; type: in vivo, human
CYP2D6 [3] = molecular target: T2, CYP2D6 (Homo sapiens, UniProt P10635); assay: Time-dependent inhibition of CYP2D6 in pooled human liver microsomes; type: in vitro ADME
CYP2C9 = CYP2C9 (Homo sapiens, UniProt P11712); assay: Reversible inhibition of CYP2C9 in pooled human liver microsomes; type: in vitro ADME
CYP1A2 [4] = type: in vitro ADME; conditions: human hepatocytes, 72 hours; data not shown
CYP3A4 mRNA = assay: Induction of CYP3A mRNA in cryopreserved human hepatocytes; type: in vitro ADME; conditions: for Estimated Emax (Fold Induction): highest fold induction observed
CYP2C8 = molecular target: T3, CYP2C8 (Homo sapiens, UniProt P10632); assay: Reversible inhibition of CYP2C8 in pooled human liver microsomes; type: in vitro ADME
T3 sequence (P10632 1-490): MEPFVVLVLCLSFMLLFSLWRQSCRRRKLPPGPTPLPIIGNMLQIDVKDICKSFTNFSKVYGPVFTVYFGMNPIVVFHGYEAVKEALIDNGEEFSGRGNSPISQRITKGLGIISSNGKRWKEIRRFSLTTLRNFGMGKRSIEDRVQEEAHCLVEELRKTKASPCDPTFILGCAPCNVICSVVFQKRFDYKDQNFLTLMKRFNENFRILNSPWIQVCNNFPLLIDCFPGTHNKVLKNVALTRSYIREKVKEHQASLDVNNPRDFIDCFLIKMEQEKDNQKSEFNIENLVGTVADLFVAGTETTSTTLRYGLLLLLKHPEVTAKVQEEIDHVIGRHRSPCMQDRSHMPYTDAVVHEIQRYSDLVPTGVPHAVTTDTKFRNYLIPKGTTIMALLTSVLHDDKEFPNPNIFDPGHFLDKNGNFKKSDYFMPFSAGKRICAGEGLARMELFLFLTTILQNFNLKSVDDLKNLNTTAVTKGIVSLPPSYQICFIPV

[5] = cited from earlier work
CYP3A4/5 = assay: Time-dependent inhibition of CYP3A in pooled human liver microsomes; type: in vitro ADME
[6] = system: CYP2C8, CYP2C9, CYP2D6 and CYP3A (range over these CYPs); assay: Reversible CYP inhibition panel in human liver microsomes; type: in vitro ADME; conditions: pooled human liver microsomes
CYP3A [7] = molecular target: T1, CYP3A; assay: Reversible inhibition of CYP3A in pooled human liver microsomes; type: in vitro ADME
[8] = Clinical plasma exposure after oral PF-04171327; type: in vivo, human; conditions: 25‐mg steady‐state administration of PF‐04171327
CYP2C19 = CYP2C19 (Homo sapiens, UniProt P33261); assay: Reversible inhibition of CYP2C19 in pooled human liver microsomes; type: in vitro ADME
CYP2B6 = molecular target: T4, CYP2B6 (Homo sapiens, UniProt P20813); assay: Reversible inhibition of CYP2B6 in pooled human liver microsomes; type: in vitro ADME
T4 sequence (P20813 1-491): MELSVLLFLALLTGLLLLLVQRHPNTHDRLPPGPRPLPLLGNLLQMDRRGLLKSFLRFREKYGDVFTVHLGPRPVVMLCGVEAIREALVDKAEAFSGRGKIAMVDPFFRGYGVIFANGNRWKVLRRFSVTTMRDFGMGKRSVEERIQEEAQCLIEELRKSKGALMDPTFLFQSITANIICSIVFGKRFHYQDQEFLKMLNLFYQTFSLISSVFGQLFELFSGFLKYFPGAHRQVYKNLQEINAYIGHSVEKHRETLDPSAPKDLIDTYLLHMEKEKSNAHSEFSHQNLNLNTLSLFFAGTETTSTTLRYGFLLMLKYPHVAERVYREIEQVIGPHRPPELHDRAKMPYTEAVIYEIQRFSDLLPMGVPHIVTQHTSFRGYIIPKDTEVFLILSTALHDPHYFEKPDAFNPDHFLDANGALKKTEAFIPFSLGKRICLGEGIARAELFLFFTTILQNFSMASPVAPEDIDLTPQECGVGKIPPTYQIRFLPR

CYP2D6 [9] = molecular target: T2, CYP2D6; assay: Reversible inhibition of CYP2D6 in pooled human liver microsomes; type: in vitro ADME
[10] = at 0.76 mg/mL microsomal protein; ref data on file; cited from earlier work
CYP1A2 [11] = molecular target: T5, CYP1A2 (Homo sapiens, UniProt P05177); assay: biochemical; type: in vitro ADME
T5 sequence (P05177 1-516): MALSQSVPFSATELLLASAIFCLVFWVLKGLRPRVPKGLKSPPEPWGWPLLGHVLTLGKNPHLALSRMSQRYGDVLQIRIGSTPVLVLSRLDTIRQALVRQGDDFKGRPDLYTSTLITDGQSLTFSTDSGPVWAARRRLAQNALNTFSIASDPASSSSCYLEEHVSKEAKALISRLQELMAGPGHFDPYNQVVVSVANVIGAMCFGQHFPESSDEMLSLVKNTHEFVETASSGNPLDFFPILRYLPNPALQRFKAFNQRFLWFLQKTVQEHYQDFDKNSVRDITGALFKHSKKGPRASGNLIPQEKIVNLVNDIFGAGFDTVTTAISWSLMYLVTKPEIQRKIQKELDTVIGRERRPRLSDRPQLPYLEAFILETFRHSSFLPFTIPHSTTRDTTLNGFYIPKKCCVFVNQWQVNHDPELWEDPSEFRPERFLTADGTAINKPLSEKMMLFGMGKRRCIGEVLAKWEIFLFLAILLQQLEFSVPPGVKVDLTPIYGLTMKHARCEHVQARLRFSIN

CYP3A4 = assay: Induction of CYP3A4 enzyme activity in cryopreserved human hepatocytes; type: in vitro ADME; conditions: 72 hours, positive defined as ≥2‐fold
Procedure, shortened: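 Cryopreserved human hepatocytes from several lots, in collagen-coated wells, were exposed for 72 h to test compound (0.5–100 or 0.5–60 μM), vehicle, or rifampin (25 or 10 μM). After washing, testosterone (250 μM) or midazolam (30 μM) was added. 6β-Hydroxytestosterone was measured by HPLC-UV and 1′-hydroxymidazolam by LC-MS/MS. A ≥2-fold rise counted as positive. EC50 and Emax were fitted to the concentration–fold-induction curves.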

[12] = 10 and 25 mg; patients with RA; week 8; cited from earlier work

T2 sequence (P10635 whole entry): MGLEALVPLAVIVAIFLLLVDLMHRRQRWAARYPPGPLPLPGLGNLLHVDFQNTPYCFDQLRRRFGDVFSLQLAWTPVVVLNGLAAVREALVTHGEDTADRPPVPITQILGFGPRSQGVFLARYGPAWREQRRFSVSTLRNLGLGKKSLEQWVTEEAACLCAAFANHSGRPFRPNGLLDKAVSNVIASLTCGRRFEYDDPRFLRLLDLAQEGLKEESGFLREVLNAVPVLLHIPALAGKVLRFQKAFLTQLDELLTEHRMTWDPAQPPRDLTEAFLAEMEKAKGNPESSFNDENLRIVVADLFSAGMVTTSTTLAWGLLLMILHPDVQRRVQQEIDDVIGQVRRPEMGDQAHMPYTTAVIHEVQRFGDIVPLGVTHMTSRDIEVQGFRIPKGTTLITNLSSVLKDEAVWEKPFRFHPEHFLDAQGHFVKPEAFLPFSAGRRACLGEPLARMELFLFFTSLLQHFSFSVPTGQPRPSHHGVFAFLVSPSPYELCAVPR
T1 sequence (P08684 2-503): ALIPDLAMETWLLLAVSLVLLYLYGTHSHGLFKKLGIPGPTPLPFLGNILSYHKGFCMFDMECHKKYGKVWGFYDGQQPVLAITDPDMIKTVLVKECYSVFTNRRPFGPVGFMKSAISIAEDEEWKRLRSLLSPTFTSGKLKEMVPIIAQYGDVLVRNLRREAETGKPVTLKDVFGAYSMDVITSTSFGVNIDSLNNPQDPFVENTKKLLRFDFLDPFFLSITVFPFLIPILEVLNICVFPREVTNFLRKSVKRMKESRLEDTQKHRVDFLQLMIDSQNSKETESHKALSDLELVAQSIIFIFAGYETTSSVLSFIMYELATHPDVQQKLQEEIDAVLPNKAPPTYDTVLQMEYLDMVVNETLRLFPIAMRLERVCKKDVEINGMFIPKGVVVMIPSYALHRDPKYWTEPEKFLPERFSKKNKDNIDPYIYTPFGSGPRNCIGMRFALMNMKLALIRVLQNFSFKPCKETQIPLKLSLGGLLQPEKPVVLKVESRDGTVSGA
CYP2C9, sequence (P11712 whole entry): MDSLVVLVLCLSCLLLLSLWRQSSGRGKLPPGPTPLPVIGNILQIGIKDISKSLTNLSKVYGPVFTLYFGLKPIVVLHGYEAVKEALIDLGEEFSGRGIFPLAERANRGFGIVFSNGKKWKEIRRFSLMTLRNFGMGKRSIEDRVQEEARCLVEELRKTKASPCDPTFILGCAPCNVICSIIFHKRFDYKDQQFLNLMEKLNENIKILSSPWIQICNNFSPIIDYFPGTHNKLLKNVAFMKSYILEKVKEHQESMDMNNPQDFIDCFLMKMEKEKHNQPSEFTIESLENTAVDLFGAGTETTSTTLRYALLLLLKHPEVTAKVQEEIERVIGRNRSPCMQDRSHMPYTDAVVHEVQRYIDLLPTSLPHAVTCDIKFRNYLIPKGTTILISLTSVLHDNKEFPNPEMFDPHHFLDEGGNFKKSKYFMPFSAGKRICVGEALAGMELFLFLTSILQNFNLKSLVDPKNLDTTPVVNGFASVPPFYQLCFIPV
CYP2C19, sequence (P33261 whole entry): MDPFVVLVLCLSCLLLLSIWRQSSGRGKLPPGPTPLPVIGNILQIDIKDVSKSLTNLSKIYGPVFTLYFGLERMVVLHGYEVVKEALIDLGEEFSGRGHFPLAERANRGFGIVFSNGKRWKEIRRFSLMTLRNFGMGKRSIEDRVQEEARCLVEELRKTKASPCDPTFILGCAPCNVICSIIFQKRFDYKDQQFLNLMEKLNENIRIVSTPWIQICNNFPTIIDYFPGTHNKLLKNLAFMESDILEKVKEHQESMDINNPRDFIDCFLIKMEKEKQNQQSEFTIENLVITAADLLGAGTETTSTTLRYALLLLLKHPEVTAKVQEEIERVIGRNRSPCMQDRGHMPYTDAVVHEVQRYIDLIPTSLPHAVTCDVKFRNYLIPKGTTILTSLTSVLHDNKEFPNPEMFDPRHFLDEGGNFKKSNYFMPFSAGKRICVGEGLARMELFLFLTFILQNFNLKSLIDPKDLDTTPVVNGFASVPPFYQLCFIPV

Which results are given for `Cc1ncc2n1-c1ccc(Cl)cc1C(c1ccccc1F)=NC2` [Midazolam, midazolam]?
AUC(0-inf) (CYP3A [1]): 20.3 ng·h/mL; AUC(0-t) (CYP3A [1]): 19.8 ng·h/mL; Cmax (CYP3A [1]): 7.2 ng/mL; half-life (CYP3A [1]): 3.34 h; Tmax (CYP3A [1]): ~0.5 h; AUC(0-inf) (CYP3A [1]; po, 2 mg): 21.2 ng·h/mL; AUC(0-t) (CYP3A [1]; po, 2 mg): 20.5 ng·h/mL; Cmax (CYP3A [1]; po, 2 mg): 8.03 ng/mL; half-life (CYP3A [1]; po, 2 mg): 3.87 h; Tmax (CYP3A [1]; po, 2 mg): ~0.5 h; Treatment‐emergent AEs ([2]; midazolam 2 mg only, 12 healthy volunteers): No TEAEs were reported

Which results are given for `Cc1ncccc1NC(=O)c1ccc2c(c1)CC[C@@H]1C[C@@](O)(C(F)(F)F)CC[C@@]21Cc1ccccc1` [PF‐00251802, dagrocorat]?
Ki (CYP2D6 [3]): 570 nM; kinact/KI (CYP2D6 [3]; dextromethorphan): 367 M⁻¹ s⁻¹; Concentrations at which time‐dependent inhibition of CYP2D6 was shown (CYP2D6 [3]; dextromethorphan as probe substrate): ≥ 600 nM; IC50 (CYP2C9): 1800 nM; Induction of CYP1A2 enzyme activity (CYP1A2 [4]): No induction; Estimated Emax (Fold Induction) (CYP3A4 mRNA; Lot 1, expt 1): 13 Fold Induction; Estimated Emax (Fold Induction) (CYP3A4 mRNA; Lot 1, expt 2): 4.7 Fold Induction; Estimated Emax (Fold Induction) (CYP3A4 mRNA; Lot 2, expt 1): 40 Fold Induction; Estimated Emax (Fold Induction) (CYP3A4 mRNA; Lot 2, expt 2): 22 Fold Induction; Induction of CYP3A4 mRNA (CYP3A4 mRNA; all lots tested, positive defined as ≥4‐fold induction based on mRNA): Induction of CYP3A4 mRNA was observed; IC50 (CYP2C8): 480 nM; Estimated total Cmax ([5]; 25‐mg steady‐state administration of PF‐04171327, ref Miyoshi et al 11, Weatherley et al 22, unpublished data): approximately 300 ng/mL; Time to achieve apparent steady‐state concentrations ([5]; multiple‐dose study of PF‐04171327 in healthy volunteers): 12 days; Cmax ([5]; read-out: Estimated total Cmax, 25‐mg steady‐state administration of PF‐04171327, ref Miyoshi et al 11, Weatherley et al 22, unpublished data): ~610 nM; Concentrations at which time‐dependent inhibition of CYP3A was shown (CYP3A4/5; midazolam as marker substrate): ≥ 80 nM; kinact/KI (CYP3A4/5; midazolam, slope of kobs versus [I] curve): 1200 M⁻¹ s⁻¹; IC50 [6]: 480 to 4600 nM; IC50 (CYP3A [7]; probe felodipine (oxidation)): 1300 nM; IC50 (CYP3A [7]; probe midazolam (1′-hydroxylation)): 4600 nM; IC50 (CYP3A [7]; probe testosterone (6β-hydroxylation)): 1000 nM; Unbound Cmax [8]: approximately 2.1 ng/mL and ~4.2 nM; IC50 (CYP2C19): > 30000 nM; IC50 (CYP2B6): > 30000 nM; IC50 (CYP2D6 [9]): 570 nM; Fraction unbound in microsomes [10]: approximately 0.22; IC50 (CYP1A2 [11]): > 30000 nM; Induction of CYP3A4 enzyme activity (CYP3A4): not observed

For `Cc1ncccc1NC(=O)c1ccc2c(c1)CC[C@@H]1C[C@@](OP(=O)(O)O)(C(F)(F)F)CC[C@@]21Cc1ccccc1` [PF‐04171327, fosdagrocorat], which “Detection in systemic circulation” value ([5]; single or multiple ascending‐dose phase 1 studies, lower limit of quantification 0.5 ng/mL, ref Pfizer, unpublished data) is on record?
The value was “not detected”.

And the “Efficacy in improving signs and symptoms of RA” value [12]?
The value was “superior efficacy relative to placebo and comparable efficacy relative to prednisone”.

What about the SAEs or deaths ([2]; coadministration of PF‐04171327 and midazolam) of the same compound?
The SAEs or deaths was “No SAEs or deaths were reported”.
